Test results: ChEMBL document CHEMBL1255494, “In vivo comparison of the pharmacodynamic targets for echinocandin drugs against Candida species” (Antimicrob Agents Chemother, 2010)
In brackets after ≈: the same amount, converted by molar mass. *1 amine or outer side, *2 acyl side, *3 side chain or, on linkers, in order; H or OH if unused. Where a SMILES comes first, the peptide text is derived from it. Bridges are numbered along the chain shown (N, C = ends). [ ]: non-standard residue; d: D form. The star is where a group is joined. hTyr(3S-OH,4S-OH,3'-OSO3H) = N[C@H](C(=O)O)[C@H](O)[C@@H](O)c1ccc(O)c(OS(=O)(=O)O)c1; pTerphenylCO(4''-OnC5H11) = CCCCCOc1ccc(-c2ccc(-c3ccc(C(=O)*)cc3)cc2)cc1; Orn(4R-OH,5R-OH) = O=C([C@H](C[C@@H](O)[C@@H](O)N[*:3])N[*:1])[*:2]; hTyr(3S-OH,4S-OH) = N[C@H](C(=O)O)[C@H](O)[C@@H](O)c1ccc(O)cc1; Pro(3S-OH,4S-Me) = C[C@H]1CN[C@H](C(=O)O)[C@H]1O; X1 = CCCCCOc1ccc(-c2cc(-c3ccc(C(=O)*)cc3)no2)cc1; Gln(3R-OH) = NC(=O)C[C@@H](O)[C@H](N)C(=O)O; Hyp = O=C(O)[C@@H]1C[C@@H](O)CN1

Columns and labels:
Mus musculus [1] = test: Cmax in Candida albicans infected neutropenic ICR Swiss mouse at 5 mg/kg, ip; assay type: ADME, organism-based; design: dose 5 mg/kg, route intraperitoneal; details: in vivo
Procedure, shortened: (§1)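 Neutropenic female ICR Swiss mice (cyclophosphamide sc at 150 mg/kg on day −4, 100 mg/kg on day −1 and day +2) infected iv via tail vein with Candida; single ip doses of 5, 20 or 80 mg/kg. Serum drawn from 3 mice per time point at eight time points and assayed by microbiologic assay (C. albicans K1) or […]. Noncompartmental analysis; AUC by trapezoidal rule.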

[2] = Ratio of fAUC (0 to 24 hrs) in Candida parapsilosis infected neutropenic ICR Swiss mouse to MIC for Candida parapsilosis at static dose after 24 hrs; assay type: functional
[3] = Ratio of AUC (0 to 24 hrs) in Candida albicans infected neutropenic ICR Swiss mouse to MIC for Candida albicans at 1 log kill dose after 24 hrs; assay type: functional
Procedure, shortened: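 Neutropenic mice were infected iv and treated 2 h later. Four to six ip dose levels (0.078–160 mg/kg) were given every 24 h for 4 days, 3 mice per regimen. Kidney CFU were counted at 96 h. A sigmoid dose-effect model gave the static and 1-log-kill doses relative to burden at therapy start.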

Nakaseomyces glabratus [4] = test: Fungistatic activity against Candida glabrata infected in neutropenic ICR Swiss mouse after 24 hrs; assay type: functional
Procedure, shortened: (§2)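 Female ICR Swiss mice, neutropenic via cyclophosphamide s.c. (150 mg/kg day −4, 100 mg/kg day −1 and day +2), infected by tail-vein injection of clinical isolates 2 h before therapy. Intraperitoneal dosing every 24 h for 4 days, 4–6 dose levels from 0.078 to 160 mg/kg, 3 mice per regimen. Kidney CFU counted at 96 h. Sigmoid dose-effect fit gives static dose and 1 log kill dose relative to burden at start of therapy.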

Candida parapsilosis [5] = test: Antifungal activity against Candida parapsilosis 20511.092 after 24 hrs; assay type: functional; details: Lodderomyces parapsilosis, 20511.092, 24 h
Procedure, shortened: (§3)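 MICs by CLSI M27-A3 broth dilution in RPMI 1640, inoculum 0.5 × 10³ to 2.5 × 10³ cells/ml, 35°C. Read visually at 24 h as the lowest concentration giving ≥50% growth reduction versus control. Run on three occasions in duplicate and reported as the mean. C. krusei ATCC 6258 and C. parapsilosis ATCC 22019 served as QC strains.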

Nakaseomyces glabratus [6] = test: Antifungal activity against Candida glabrata infected in ICR Swiss mouse; assay type: functional; details: for ED50: Nakaseomyces glabratus; procedure, shortened: as §2
Candida albicans [7] = test: Antifungal activity against Candida albicans 98-210 after 24 hrs; assay type: functional; details: 98-210, 24 h
Procedure, shortened: (§4)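 Broth microdilution per CLSI M27-A3 in RPMI 1640; inoculum 0.5 × 10³ to 2.5 × 10³ cells/ml, 35°C. […] Three separate occasions in duplicate, mean reported; C. krusei ATCC 6258 and C. parapsilosis ATCC 22019 as daily QC.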

Mus musculus [8] = test: Protein binding in Candida albicans infected neutropenic ICR Swiss mouse at 80 mg/kg, ip; assay type: ADME, organism-based; design: dose 80 mg/kg, route intraperitoneal; details: in vivo
Mus musculus [9] = test: Cmax in Candida albicans infected neutropenic ICR Swiss mouse at 20 mg/kg, ip; assay type: ADME, organism-based; design: dose 20 mg/kg, route intraperitoneal; details: in vivo; procedure, shortened: as §1
Candida albicans [10] = test: Antifungal activity against Candida albicans 98-234 after 24 hrs; assay type: functional; details: 98-234, 24 h; procedure, shortened: as §3
Candida orthopsilosis = test: Antifungal activity against Candida orthopsilosis 20577.055 after 24 hrs; assay type: functional; details: Lodderomyces orthopsilosis, 20577.055, 24 h; procedure, shortened: as §3
Nakaseomyces glabratus [11] = test: Antifungal activity against Candida glabrata 32930 after 24 hrs; assay type: functional; details: Nakaseomyces glabratus, 32930, 24 h; procedure, shortened: as §4
[12] = AUC (0 to 24 hrs) in Candida albicans infected neutropenic ICR Swiss mouse at 80 mg/kg, ip; assay type: ADME, organism-based; design: time < 24 hr, dose 80 mg/kg, route intraperitoneal; details: plasma; procedure, shortened: as §1
Nakaseomyces glabratus [13] = test: Antifungal activity against Candida glabrata 35315 after 24 hrs; assay type: functional; details: Nakaseomyces glabratus, 35315, 24 h; procedure, shortened: as §3
Candida parapsilosis [14] = test: Antifungal activity against Candida parapsilosis infected in ICR Swiss mouse; assay type: functional; details: for ED50: Lodderomyces parapsilosis; procedure, shortened: as §2
Candida albicans [15] = test: Antifungal activity against Candida albicans 570 after 24 hrs; assay type: functional; details: Candida albicans, 570, 24 h; procedure, shortened: as §3
Candida albicans [16] = test: Antifungal activity against Candida albicans infected in ICR Swiss mouse assessed as log reduction in bacterial count […]; assay type: functional; procedure, shortened: as §2
[17] = Ratio of fAUC (0 to 24 hrs) in Candida glabrata infected neutropenic ICR Swiss mouse to MIC for Candida glabrata at 1 log kill dose after 24 hrs; assay type: functional
Candida parapsilosis [18] = test: Antifungal activity against Candida parapsilosis 20423.078 after 24 hrs; assay type: functional; details: Lodderomyces parapsilosis, 20423.078, 24 h; procedure, shortened: as §3
Candida parapsilosis [19] = test: Antifungal activity against Candida parapsilosis 20385.079 after 24 hrs; assay type: functional; details: Lodderomyces parapsilosis, 20385.079, 24 h; procedure, shortened: as §3
Mus musculus [20] = test: Cmax in Candida albicans infected neutropenic ICR Swiss mouse at 80 mg/kg, ip; assay type: ADME, organism-based; design: dose 80 mg/kg, route intraperitoneal; details: in vivo; procedure, shortened: as §1

Structure (SMILES)	Ratio [2]	Ratio [3]	Activity (Nakaseomyces glabratus [4]) [mg/kg]	MIC (Candida parapsilosis [5]) [µg/mL]	Emax (Nakaseomyces glabratus [6]) [log10 CFU/kidneys]	ED50 (Nakaseomyces glabratus [6]) [mg/kg]	MIC (Candida albicans [7]) [µg/mL]	Activity (Mus musculus [8]) [%]	MIC (Candida orthopsilosis) [µg/mL]	MIC (Nakaseomyces glabratus [11]) [µg/mL]	AUC(0-t) at 24 h [12] [µg·h/mL]	MIC (Nakaseomyces glabratus [13]) [µg/mL]	Emax (Candida parapsilosis [14]) [log10 CFU/kidneys]	ED50 (Candida parapsilosis [14]) [mg/kg]	MIC (Candida albicans [15]) [µg/mL]	Activity (Candida albicans [16]) [mg/kg]	Ratio [17]	MIC (Candida parapsilosis [18]) [µg/mL]	MIC (Candida parapsilosis [19]) [µg/mL]	other results
CCCCCOc1ccc(-c2ccc(-c3ccc(C(=O)N[C@H]4C[C@@H](O)[C@@H](O)NC(=O)[C@@H]5[C@@H](O)[C@@H](C)CN5C(=O)[C@H]([C@@H](C)O)NC(=O)[C@H]([C@H](O)[C@@H](O)c5ccc(O)cc5)NC(=O)[C@@H]5C[C@@H](O)CN5C(=O)[C@H]([C@@H](C)O)NC4=O)cc3)cc2)cc1 [ANIDULAFUNGIN] ({pTerphenylCO(4''-OnC5H11)}-[Orn(4R-OH,5R-OH)]T[Hyp][hTyr(3S-OH,4S-OH)]T[Pro(3S-OH,4S-Me)]; lactam 1-C)	11.5	9125	21.1	1 (≈ 0.877 µM)	6	15.5	0.015 (≈ 0.0132 µM)	99	0.5 (≈ 0.438 µM)	0.06 (≈ 0.0526 µM)	1980	0.25 (≈ 0.219 µM)	5.8	7.2	0.03 (≈ 0.0263 µM)	4.25	32	1 (≈ 0.877 µM)	1 (≈ 0.877 µM)	Cmax (Mus musculus [1]): 4300 ng/mL; Cmax (Mus musculus [9]): 24000 ng/mL; MIC (Candida albicans [10]): 0.015 µg/mL (≈ 0.0132 µM); Cmax (Mus musculus [20]): 60000 ng/mL
CCCCCOc1ccc(-c2cc(-c3ccc(C(=O)N[C@H]4C[C@@H](O)[C@@H](O)NC(=O)[C@@H]5[C@@H](O)[C@@H](C)CN5C(=O)[C@H]([C@H](O)CC(N)=O)NC(=O)[C@H]([C@H](O)[C@@H](O)c5ccc(O)c(OS(=O)(=O)O)c5)NC(=O)[C@@H]5C[C@@H](O)CN5C(=O)[C@H]([C@@H](C)O)NC4=O)cc3)no2)cc1 [MICAFUNGIN] (X1-[Orn(4R-OH,5R-OH)]T[Hyp][hTyr(3S-OH,4S-OH,3'-OSO3H)][Gln(3R-OH)][Pro(3S-OH,4S-Me)]; lactam 1-C)	4.95	10088	2.47	0.25 (≈ 0.197 µM)	5.4	3	0.016 (≈ 0.0126 µM)	99.75	0.25 (≈ 0.197 µM)	0.008 (≈ 0.0063 µM)	1400	0.06 (≈ 0.0472 µM)	4.8	2.6	0.02 (≈ 0.0157 µM)	5.63	9.45	0.5 (≈ 0.394 µM)	0.5 (≈ 0.394 µM)	–
